Here are results for 30 compounds from ChEMBL document CHEMBL1125585, “(Methoxyalkyl)thiazoles: a new series of potent, selective, and orally active 5-lipoxygenase inhibitors displaying high enantioselectivity” (J Med Chem, 1991).

A value given as a limit tells only on which side of the number the result lay.

The target of assay [1] is T1, Polyunsaturated fatty acid 5-lipoxygenase (Homo sapiens, UniProt P09917).
T1 sequence (P09917 whole entry): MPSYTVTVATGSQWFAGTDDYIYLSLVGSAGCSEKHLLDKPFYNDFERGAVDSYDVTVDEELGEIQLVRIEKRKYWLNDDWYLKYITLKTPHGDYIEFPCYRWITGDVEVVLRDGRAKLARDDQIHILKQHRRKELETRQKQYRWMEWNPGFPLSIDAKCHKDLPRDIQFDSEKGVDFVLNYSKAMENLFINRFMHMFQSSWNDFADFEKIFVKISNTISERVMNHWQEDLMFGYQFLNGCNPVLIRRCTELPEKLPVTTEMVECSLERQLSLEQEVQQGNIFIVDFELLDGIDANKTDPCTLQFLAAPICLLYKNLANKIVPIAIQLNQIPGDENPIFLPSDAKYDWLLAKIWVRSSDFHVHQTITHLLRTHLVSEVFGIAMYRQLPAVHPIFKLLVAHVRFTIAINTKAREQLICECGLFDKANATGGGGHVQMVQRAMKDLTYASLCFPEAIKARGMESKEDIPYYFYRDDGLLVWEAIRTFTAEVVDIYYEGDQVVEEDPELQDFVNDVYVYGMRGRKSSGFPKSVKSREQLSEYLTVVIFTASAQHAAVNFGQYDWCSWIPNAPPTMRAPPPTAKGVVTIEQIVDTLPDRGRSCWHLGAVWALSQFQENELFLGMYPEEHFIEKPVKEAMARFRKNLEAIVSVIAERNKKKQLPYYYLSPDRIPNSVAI
Description: Inhibition of 5-lipoxygenase in human whole blood. Format: tissue-based. The method, boiled down: (§1)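 Eicosanoid (LTB4, PGE2, TXB2) generation measured in vitro in heparinised rat or human whole blood; IC50s given ± SE with the number of determinations.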

Assay [2] concerns the target T2, Polyunsaturated fatty acid 5-lipoxygenase (Mus musculus, UniProt P48999).
T2 sequence (P48999 whole entry): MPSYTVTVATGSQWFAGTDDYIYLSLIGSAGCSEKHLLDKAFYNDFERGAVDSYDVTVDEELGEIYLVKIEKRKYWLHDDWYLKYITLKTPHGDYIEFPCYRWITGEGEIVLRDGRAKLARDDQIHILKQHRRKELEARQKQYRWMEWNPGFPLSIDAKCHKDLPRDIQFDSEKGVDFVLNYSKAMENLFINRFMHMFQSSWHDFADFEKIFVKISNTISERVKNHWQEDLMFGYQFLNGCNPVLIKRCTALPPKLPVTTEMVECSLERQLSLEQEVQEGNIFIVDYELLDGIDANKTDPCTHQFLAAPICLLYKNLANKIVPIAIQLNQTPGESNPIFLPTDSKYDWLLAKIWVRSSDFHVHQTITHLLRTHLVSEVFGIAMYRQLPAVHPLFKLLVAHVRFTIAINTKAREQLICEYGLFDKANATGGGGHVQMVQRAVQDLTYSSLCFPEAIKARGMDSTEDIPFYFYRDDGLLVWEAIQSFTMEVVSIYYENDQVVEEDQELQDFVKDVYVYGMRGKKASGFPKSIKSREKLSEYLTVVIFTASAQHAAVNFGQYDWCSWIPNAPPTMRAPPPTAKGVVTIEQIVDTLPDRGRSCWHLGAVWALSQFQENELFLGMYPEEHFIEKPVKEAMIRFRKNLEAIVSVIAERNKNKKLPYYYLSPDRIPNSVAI
Description: Inhibition of 5-lipoxygenase in mouse macrophages. The method in brief:
(§2)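 LTC4 and PGE2 synthesis measured in plasma-free cultures of murine peritoneal macrophages.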

For assay [3], the target named is T3, Polyunsaturated fatty acid 5-lipoxygenase (Rattus norvegicus, UniProt P12527).
T3 sequence (P12527 whole entry): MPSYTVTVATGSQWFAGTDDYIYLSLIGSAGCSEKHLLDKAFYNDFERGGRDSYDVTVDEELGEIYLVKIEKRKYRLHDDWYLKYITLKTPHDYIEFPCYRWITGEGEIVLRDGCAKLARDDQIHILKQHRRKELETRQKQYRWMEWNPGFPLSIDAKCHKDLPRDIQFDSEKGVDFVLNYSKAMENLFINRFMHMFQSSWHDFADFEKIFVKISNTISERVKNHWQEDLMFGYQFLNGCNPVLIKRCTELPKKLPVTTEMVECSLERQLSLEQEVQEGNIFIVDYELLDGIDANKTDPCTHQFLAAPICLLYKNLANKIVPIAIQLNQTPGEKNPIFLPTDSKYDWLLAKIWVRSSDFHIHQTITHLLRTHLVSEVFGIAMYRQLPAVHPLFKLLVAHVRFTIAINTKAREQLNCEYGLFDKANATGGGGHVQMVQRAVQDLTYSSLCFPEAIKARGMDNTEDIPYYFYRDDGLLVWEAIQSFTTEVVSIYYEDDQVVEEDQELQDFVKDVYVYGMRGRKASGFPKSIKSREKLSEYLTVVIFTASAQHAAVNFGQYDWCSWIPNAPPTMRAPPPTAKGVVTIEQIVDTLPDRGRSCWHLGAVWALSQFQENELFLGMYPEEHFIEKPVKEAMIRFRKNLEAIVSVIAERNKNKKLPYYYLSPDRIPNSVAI
Description: Compound was tested for the inhibition of 5-lipoxygenase (5-Lpo) in rat whole blood. The assay is classed as tissue-based. The method in brief: as §1

Assay [4] has as its target T3, Polyunsaturated fatty acid 5-lipoxygenase. Description: Compound was tested for the inhibition of 5-lipoxygenase (5-LPO) in rat basophilic leukemia (RBL) cells. Format: cell-based, RBL-1. The method in brief: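 Cell-free 5-LPO activity was measured spectrophotometrically. The enzyme source was the high-speed supernatant of rat basophilic leukemia (RBL) cells.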

For assay [5], the species on record is Homo sapiens. In words: In vitro inhibition of LTB4 synthesis in human whole blood. Format: functional. The method, boiled down:
as §1

The species entered for assay [6] is Homo sapiens. Description: In vitro inhibition of TXB2 synthesis in human whole blood. The assay is classed as functional. The method, boiled down: as §1
Assay [7] is filed under the species Mus musculus. Description: In vitro inhibition of LTC4 synthesis in plasma free mouse macrophages. Format: functional. The method in brief:
as §2

The species entered for assay [8] is Mus musculus. In words: In vitro inhibition of PGE-2 synthesis in plasma free mouse macrophages. Format: functional. The method, boiled down:
as §2

Assay [9] is filed under the species Rattus norvegicus. In words: In vitro inhibition of LTB4 synthesis in rat whole blood. Format: functional. The method in brief: as §1
In assay [10] the test system is Rattus norvegicus. In words: Compound was evaluated ex vivo for inhibition of LTB4 synthesis in rat on oral administration. Format: functional. The method, boiled down:
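Rats dosed orally at 1 mL/kg with a suspension made by mixing 300 µL of compound in DMSO into 15 mL of 0.5% hydroxypropyl methyl cellulose with 0.1% polysorbate 80. Controls got the same volume of vehicle. After 1 h the animals were killed and bled, and LTB4 and TXB2 synthesis was measured in the blood ex vivo, n = 5 per point.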

For assay [11], the species on record is Rattus norvegicus. Description: In vitro inhibition of TXB2 synthesis against rat whole blood.
Assay [12] is filed under the species Rattus norvegicus. Description: In vitro inhibition of PGE-2 synthesis against rat whole blood. Format: functional. To be noted: in the assay text read “TXB2” for “PGE-2”. The method in brief:
as §1

`CCC(OC)(c1cccc(OCc2ccc3ccccc3c2)c1)c1cscn1` (configuration not stated) came in with an IC50 in assay [1] of 600 nM.

`COC1(c2nccs2)CCc2c(OCc3ccc4ccccc4c3)cccc21` (configuration not stated) showed an IC50 in assay [1] above 40000 nM.

As for `CCCC(O)(c1cccc(OCc2ccc3ccccc3c2)c1)c1nccs1` (configuration not stated), the IC50 in assay [2] is 80 nM; in assay [1], 8800 nM.

In assay [1], `CCC(O)(c1cccc(OCCCc2ccccc2)c1)c1nccs1` (configuration not stated) returned an IC50 of 11000 nM.

Regarding `COC(c1cccc(OCc2ccc3ccccc3c2)c1)c1nccs1` (configuration not stated), the values for the IC50 in assay [2], in assay [1] and in [3] were 300 nM, 7000 nM and 6000 nM, respectively.

In the case of `CCC(OC)(c1cccc(OCc2ccc(F)c(F)c2)c1)c1nccs1` (configuration not stated), the values for the IC50 in [2] and in assay [1] were 800 nM and 40000 nM, respectively.

`CCC(OC)(c1ccc(OCc2ccc3ccccc3c2)cc1)c1nccs1` (configuration not stated) displayed an IC50 in assay [1] of around 40000 nM.

As for `CCC(OC)(c1cccc(OCc2ccc3ccccc3c2)c1)c1cncs1` (configuration not stated), the IC50 in assay [1] turned out to be 6300 nM.

`CCC(OC)(c1cccc(OCc2cccc3ccccc23)c1)c1nccs1` (configuration not stated) returned an IC50 in assay [1] of 4800 nM.

`COC1CCc2ccc(OCc3ccc4ccccc4c3)cc21` (configuration not stated) came in with an IC50 in assay [1] above 40000 nM.

With `c1ccc2cc(COc3ccc4c(c3)C(c3nccs3)CC4)ccc2c1` (configuration not stated), the IC50 in [1] is above 40000 nM.

For the compound `Cc1cnc(C(O)c2cccc(OCc3ccc4ccccc4c3)c2)[nH]1` (configuration not stated), the IC50 in assay [3] was above 30000 nM.

`CCC(O)(c1cccc(OCC#Cc2cccc(C)c2)c1)c1nccs1` (configuration not stated): in assay [1], the IC50 came to 2500 nM.

Take `Cc1cnc(C(C)(O)c2cccc(OCc3ccc4ccccc4c3)c2)s1` (configuration not stated): the IC50 in assay [1] is around 40000 nM.

`CCC(OC)(c1cccc(OCc2ccc3ccccc3c2)c1)c1nc(C)cs1` (configuration not stated): the IC50 in assay [2] is 820 nM; in [1], around 40000 nM.

Take `CCC(O)(c1cccc(OC/C=C/c2ccccc2)c1)c1nccs1` (configuration not stated): the IC50 in assay [2] is 6 nM; in assay [1], 800 nM.

As for `COC(C)(c1cccc(OCc2ccc3ccccc3c2)c1)c1nccs1` (configuration not stated), the IC50 in assay [2] turned out to be 5 nM; in assay [1], 500 nM; in [3] it was 800 nM.

In assay [1], `CCC(OC)(c1nccs1)c1ccccc1OCc1ccc2ccccc2c1` (configuration not stated) registered an IC50 above 40000 nM.

In the case of `CCCCCCCCCCOc1cccc(C(O)c2nc(C)c[nH]2)c1` (configuration not stated), the IC50 in assay [3] is above 30000 nM.

In [1], `CCC(O)(c1cccc(OCc2ccc(Cl)c(Cl)c2)c1)c1nccs1` (configuration not stated) gave an IC50 of 1100 nM.

With `CC(C)C(O)(c1cccc(OCc2ccc3ccccc3c2)c1)c1nccs1` (configuration not stated), the IC50 worked out at 1000 nM in assay [2] and 40000 nM in [1].

Regarding `CCC(O)(c1cccc(OCC#Cc2ccccc2)c1)c1nccs1` (configuration not stated), the IC50 amounted to 30 nM in [2] and 1000 nM in assay [1].

In turn, `OC(c1cccc(OCc2ccc3ccccc3c2)c1)c1nccs1` (configuration not stated) returned an IC50 in assay [3] of 30000 nM.

On to `COC1(c2nccs2)CCc2ccc(OCc3ccc4ccccc4c3)cc21` (racemic), for which the figures for the concentration for half-maximal inhibition (IC50) in assay [2], in [1] and in assay [4] were 14 nM, 700 nM and 800 nM, respectively.

On to `COC1(c2nccs2)CCc2ccc(OCc3ccc4ccccc4c3)cc21` (single isomer, unassigned; (+)), for which the IC50 is below 30 nM in assay [2], 500 nM in [1] and 130 nM in assay [4].

In the case of `COC1(c2nccs2)CCc2ccc(OCc3ccc4ccccc4c3)cc21` (single isomer, unassigned; (-)), the IC50 in [2] was 1500 nM; in assay [1], above 40000 nM; in assay [4], above 20000 nM.

Regarding `COC(C)(c1cccc(OCc2ccc3ccccc3c2)c1)c1nccs1` (stereo in doubt; 2o), the IC50 in assay [2] is 2000 nM; in assay [1], around 40000 nM.

Take `COC(C)(c1cccc(OCc2ccc3ccccc3c2)c1)c1nccs1` (stereo in doubt; 2p): the IC50 in [2] is 30 nM; in assay [1], 700 nM.

On to `CC(c1cc2ccccc2s1)N(O)C(N)=O` (configuration not stated) [ZILEUTON], for which the IC50 in [5] stood at 2000 nM; in assay [6], 25000 nM; in assay [7] it was 1200 nM; in [8], 27000 nM; in assay [9], 2000 nM; in assay [11], 25000 nM. In assay [10], this compound came in with an ED50 of 5 mg/kg.

On to `CCC(OC)(c1cccc(OCc2ccc3ccccc3c2)c1)c1nccs1` (configuration not stated) [ZM-211965], for which the IC50 in [2] was 8 nM; in [3], 500 nM; in assay [5], 400 nM; in [6], above 100000 nM; in [7], 8 nM; in assay [8], above 50000 nM. Moreover, the IC50 in assay [9] is 500 nM; in assay [12], above 100000 nM. In assay [10], this compound had an ED50 of 10 mg/kg.

As a reminder, the IC50 is the concentration that gives 50% inhibition. Higher therefore signals weaker potency. The ED50 is the midpoint of the dose-response relation.
